Laboratory results as given in ChEMBL document CHEMBL2163342, “[18F](R)-5-chloro-1-(1-cyclopropyl-2-methoxyethyl)-3-(4-(2-fluoroethoxy)-2,5-dimethyl phenylamino)pyrazin-2(1H)-one: introduction of N3-phenylpyrazinones as potential CRF-R1 PET imaging agents” (Bioorg Med Chem Lett, 2012).

What was measured:
[1] = Metabolic stability in baboon plasma assessed as compound remaining after 9 and 13 mins; type: ADME, cell-free; settings: papio anubis, read-out: Stability
[2] = molecular target: T1, Corticotropin-releasing factor receptor 1 (Homo sapiens, UniProt P34998); experiment: Binding affinity to CRFR1 by autoradiography
T1 sequence (P34998 whole entry): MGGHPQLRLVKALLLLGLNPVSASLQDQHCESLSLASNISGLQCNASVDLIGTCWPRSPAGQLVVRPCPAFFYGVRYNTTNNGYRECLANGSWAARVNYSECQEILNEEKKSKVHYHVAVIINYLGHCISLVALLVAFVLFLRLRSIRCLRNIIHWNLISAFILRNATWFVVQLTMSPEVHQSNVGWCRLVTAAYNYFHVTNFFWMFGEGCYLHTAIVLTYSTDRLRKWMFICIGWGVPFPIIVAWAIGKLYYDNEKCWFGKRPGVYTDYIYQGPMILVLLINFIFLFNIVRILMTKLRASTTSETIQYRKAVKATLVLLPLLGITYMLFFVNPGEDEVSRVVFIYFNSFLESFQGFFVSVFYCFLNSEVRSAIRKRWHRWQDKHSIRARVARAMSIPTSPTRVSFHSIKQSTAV
Method in brief: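 In vitro autoradiography on fresh 20 µm sagittal brain sections from adult male Sprague–Dawley rats. Sections preincubated 10 min in 50 mM HEPES, 10 mM MgCl2, EGTA, pH 7.4, then incubated with 1.3 nM [18F] radioligand at 22–24 °C for 40 min. Washed 2 min in ice-cold PBS, pH 7.4.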

[3] = molecular target: T2, Corticotropin-releasing factor receptor 1 (Rattus norvegicus, UniProt P35353); experiment: Displacement of [125I]-o-CRF from CRFR1 in rat frontal cortex after 2 hrs by gamma counter; type: tissue-based
T2 sequence (P35353 whole entry): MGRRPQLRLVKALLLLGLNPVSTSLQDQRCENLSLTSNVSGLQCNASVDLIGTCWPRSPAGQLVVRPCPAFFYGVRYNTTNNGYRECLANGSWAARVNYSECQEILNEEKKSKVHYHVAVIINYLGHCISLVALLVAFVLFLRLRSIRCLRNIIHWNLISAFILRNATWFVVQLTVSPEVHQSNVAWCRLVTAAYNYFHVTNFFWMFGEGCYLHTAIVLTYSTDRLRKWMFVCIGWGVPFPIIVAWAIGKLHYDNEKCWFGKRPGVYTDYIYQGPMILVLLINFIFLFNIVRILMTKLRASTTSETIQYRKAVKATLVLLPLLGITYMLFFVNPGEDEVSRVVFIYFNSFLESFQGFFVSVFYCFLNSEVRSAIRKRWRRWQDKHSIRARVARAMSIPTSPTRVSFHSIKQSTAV
Method in brief: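 Rat frontal cortex homogenate (25 µg/well), prepared in 50 mM HEPES pH 7.0, 10 mM MgCl2, 2 mM EGTA, protease inhibitors, 0.005% Triton X-100, bacitracin, 0.1% ovalbumin. Incubated with 150 pM [125I]-o-CRF and compounds for 2 h at 21 °C. Separated by rapid filtration on PEI-pretreated glass fiber filters, washed with ice-cold PBS/0.01% Triton X-100. Specific binding inhibition gives Ki.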

[4] = Octanol-phosphate buffer partition coefficient, log D of the compound at pH 7.4 by shake flask method; type: physicochemical
Method in brief: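 Shake-flask method. Octanol and 25 mM phosphate buffer (pH ~7.4) mixed and allowed to saturate overnight. Compound (1.0 mg in 1 mL octanol) added to 50 mL octanol-saturated buffer, shaken intensely 30–40 min, then layers left to separate. Each layer analysed twice by HPLC.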

[5] = tested on: Liver microsomes; experiment: Drug metabolism in human liver microsomes assessed as compound depletion per mg of protein at 3 uM; type: ADME, Microsome
Method in brief: (§1)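 Liver microsomes (1 mg/ml protein) incubated with 3 µM compound and 1.3 mM NADPH at 37 °C in 100 mM sodium phosphate buffer, pH 7.4. Final solvent 0.015% DMSO, 0.985% acetonitrile. Stopped at 0 and 10 min, compound measured by LC/MS/MS. Reported as depletion rate, pmol/min/mg protein.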

[6] = tested on: Liver microsomes; experiment: Drug metabolism in rat liver microsomes assessed as compound depletion per mg of protein at 3 uM; type: ADME, Microsome; method in brief: as §1
[7] = tested on: Intestine; experiment: Drug uptake in rat small intestine measured at 15 and 60 mins; type: ADME, tissue-based; settings: in vivo, 1 h
Method in brief: (§2)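 Whole-body biodistribution of the [18F]-labelled radioligand in rats, formulated in 10% EtOH/saline. Tissues sampled at 15 and 60 min post-dose. Activity expressed as average % injected dose per gram.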

[8] = tested on: Muscle tissue; experiment: Drug uptake in rat muscle measured at 15 and 60 mins; type: ADME, tissue-based; settings: in vivo, 1 h; method in brief: as §2
[9] = tested on: Brain; experiment: Drug uptake in rat brain measured at 15 and 60 mins; type: ADME, tissue-based; settings: in vivo, 1 h; method in brief: as §2
[10] = tested on: Brain; experiment: Drug uptake in rat brain after 10 to 30 mins by microPET analysis; type: ADME, tissue-based; settings: in vivo
Method in brief: (§3)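 In vivo microPET imaging of rat head and neck after dosing with the [18F] radioligand. Brain uptake followed from the first 10 min through 30 min on sagittal images. Skull bone uptake checked for defluorination.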

[11] = tested on: Blood; experiment: Drug uptake in rat blood measured at 15 and 60 mins; type: ADME, tissue-based; settings: 1 h; method in brief: as §2
[12] = tested on: Lung; experiment: Drug uptake in rat lung measured at 15 and 60 mins; type: ADME, tissue-based; settings: in vivo, 1 h; method in brief: as §2
[13] = tested on: Liver; experiment: Drug uptake in rat liver measured at 15 and 60 mins; type: ADME, tissue-based; settings: in vivo, 1 h; method in brief: as §2
[14] = tested on: Brain; experiment: Drug uptake in rat brain up to 10 mins by microPET analysis; type: ADME, tissue-based; settings: in vivo; method in brief: as §3
[15] = tested on: Heart; experiment: Drug uptake in rat heart measured at 15 and 60 mins; type: ADME, tissue-based; settings: in vivo, 1 h; method in brief: as §2
[16] = tested on: Spleen; experiment: Drug uptake in rat spleen measured at 15 and 60 mins; type: ADME, tissue-based; settings: in vivo, 1 h; method in brief: as §2
[17] = tested on: Kidney; experiment: Drug uptake in rat kidney measured at 15 and 60 mins; type: ADME, tissue-based; settings: in vivo, 1 h; method in brief: as §2
[18] = Drug uptake in rat tibia measured at 15 and 60 mins; type: ADME, tissue-based; settings: in vivo, 1 h; method in brief: as §2
[19] = Unbound fraction in rat plasma after 3 hrs by equilibrium dialysis method; type: ADME, cell-free
Method in brief: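 Equilibrium dialysis of rat plasma spiked with compound against isotonic phosphate buffer, 3 h at 37 °C. Buffer and plasma concentrations measured by LC/MS/MS. Unbound fraction taken as the buffer/plasma concentration ratio.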

[20] = molecular target: T3, Corticotropin-releasing factor receptor 1 (Rattus norvegicus) (UniProt P35353); experiment: Binding affinity to CRFR1 in Sprague-Dawley rat neocortex at 1.3 nM after 40 mins by autoradiography; settings: tested as the 18F-labelled form
T3 sequence (whole entry): T2 sequence (P35353 whole entry)
Method in brief: (§4)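 Fresh 20 µm-thick sagittal brain sections from adult male Sprague–Dawley rats. Sections were preincubated 10 min in 50 mM HEPES, 10 mM MgCl₂, […], pH 7.4, then incubated 40 min at 22–24 °C with 1.3 nM [¹⁸F]-radioligand (1.3 mCi/mL) in the same buffer. Slides were washed 2 min in ice-cold PBS (pH 7.4) and imaged by in vitro autoradiography.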

[21] = molecular target: T3, Corticotropin-releasing factor receptor 1 (Rattus norvegicus); experiment: Binding affinity to CRFR1 in Sprague-Dawley rat cerebellum at 1.3 nM after 40 mins by autoradiography; settings: tested as the 18F-labelled form; method in brief: as §4

IC50 [3] [nM]	logD [4]	Drug metabolism [5] [pmol/min]	Drug metabolism [6] [pmol/min]	Structure (SMILES)	other results
				CCCN(CCC)c1cc(C)nc2c(-c3ccc(N(C)[11CH3])nc3)c(C)nn12	remaining at 13 min [1]: 50%; Ki [2]: 1.7 nM
210	3.1	0.07	0.12	COCC(COC)n1cc(Cl)nc(Nc2c(Cl)cc(OCCF)cc2Cl)c1=O	
				COC[C@@H](C1CC1)n1cc(Cl)nc(Nc2cc(C)c(OCC[18F])cc2C)c1=O	Drug uptake [7]: Active; Drug uptake [8]: Active; Drug uptake [9]: Active; Drug uptake [10]: Not Active; Drug uptake [11]: Active; Drug uptake [12]: Active; Drug uptake [13]: Active; Drug uptake [14]: Active; Drug uptake [15]: Active; Drug uptake [16]: Active; Drug uptake [17]: Active; Drug uptake [18]: Active
				COCCN(CCOC)c1nc(C)nc2c(-c3ccc([76Br])cc3Cl)c(C)nn12	Ki [2]: 2 nM
		0.17	0.23	COC[C@@H](C1CC1)n1cc(Cl)nc(Nc2cc(C)c(OC)cc2C)c1=O	
0.88	3.4	0.06	0.19	COC[C@@H](C)n1cc(Cl)nc(Nc2cc(C)c(OC)cc2C)c1=O	
				CCC(COC)n1nnc2c(Nc3ccc(O[11CH3])cc3C)nc(C)cc21 (centres undefined)	Ki [2]: 1.7 nM
0.68	3.8	0.07	0.14	COCC(COC)n1cc(Br)nc(Nc2cc(C)c(OC)cc2C)c1=O	
4.1	3.1			COC[C@@H](C1CC1)n1cc(Cl)nc(Nc2cc(C)c(OCF)cc2C)c1=O	
4.3	2.9	0.22	0.26	COCC(COC)n1cc(Br)nc(Nc2c(C)cc(OCF)cc2C)c1=O	fraction unbound at 3 h [19]: 0.03
5.4	3.1			COCC(COC)n1cc(Cl)nc(Nc2c(Cl)cc(OCF)cc2Cl)c1=O	
				COCCN(CCO[11CH3])Cc1cc(C)nc2c(-c3ccc(Cl)cc3Cl)c(C)nn12 [[11C]DMP-696]	remaining at 13 min [1]: 50%; Ki [2]: 1.7 nM
5	3.4	0.03	0.17	COCC(COC)n1cc(Cl)nc(Nc2c(Cl)cc(OC)cc2Cl)c1=O	
2.4	3.7	0.07	0.12	COC[C@@H](C1CC1)n1cc(Cl)nc(Nc2cc(C)c(OCCF)cc2C)c1=O	Activity [20]: 18%; Activity [21]: 19%
7.8	2.8			COCC(COC)n1cc(Br)nc(Nc2c(C)cc(OC)cc2C)c1=O	fraction unbound at 3 h [19]: 0.03
